Where a SMILES comes first, the peptide text is derived from it. [ ]: non-standard residue; d: D form. Gly(N(CH2)2(3-indolyl)) = O=C(O)CNCCc1c[nH]c2ccccc12; Gly(N-(CH2)3-guanidino) = N=C(N)NCCCNCC(=O)O; Nle = CCCC[C@H](N)C(=O)O; Nphe = O=C(O)CNCc1ccccc1; NBuGly = CCCCNCC(=O)O; Nlys = NCCCCNCC(=O)O
Key:
Assay type in all cases: cell-based, HEK293
[1] = molecular target: T1, Melanocortin receptor 3 (Homo sapiens, UniProt P41968); assay: Displacement of [125I]NDP-MSH from human melanocortin receptor-3 expressed in 293 HEK cells
Outline: (§1)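 Radioligand competition with [125I]-NDP-MSH on HEK293 cells expressing human MC3, human MC4 or mouse MC5 receptor. Ligands up to 30 µM. IC50 reported as -log(IC50) (M) with 95% confidence ranges. Ligands without activation activity were tested only at a single 30 µM concentration.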

[2] = molecular target: T2, Melanocortin receptor 5 (Mus musculus, UniProt P41149); assay: Displacement of [125I]NDP-MSH from mouse melanocortin receptor-5 expressed in 293 HEK cells; outline: as §1
[3] = molecular target: T2, Melanocortin receptor 5; assay: Effective concentration against mouse melanocortin receptor-5 expressed in 293 HEK cells
Outline: (§2)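 LacZ reporter-gene activation assay in HEK293 cells expressing human MC3, human MC4 or mouse MC5 receptor. Dose-response curves run up to 30 µM. EC50 reported as -log(EC50) (M) with 95% confidence ranges. Incomplete or absent curves at 30 µM were not assigned values.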

[4] = molecular target: T3, Melanocortin receptor 4 (Homo sapiens, UniProt P32245); assay: Displacement of [125I]NDP-MSH from human melanocortin receptor-4 expressed in 293 HEK cells; outline: as §1
[5] = molecular target: T1, Melanocortin receptor 3; assay: Effective concentration against human melanocortin receptor-3 expressed in 293 HEK cells; outline: as §2
[6] = molecular target: T3, Melanocortin receptor 4; assay: Effective concentration against human melanocortin receptor-4 expressed in 293 HEK cells; outline: as §2

T2 sequence (P41149 whole entry): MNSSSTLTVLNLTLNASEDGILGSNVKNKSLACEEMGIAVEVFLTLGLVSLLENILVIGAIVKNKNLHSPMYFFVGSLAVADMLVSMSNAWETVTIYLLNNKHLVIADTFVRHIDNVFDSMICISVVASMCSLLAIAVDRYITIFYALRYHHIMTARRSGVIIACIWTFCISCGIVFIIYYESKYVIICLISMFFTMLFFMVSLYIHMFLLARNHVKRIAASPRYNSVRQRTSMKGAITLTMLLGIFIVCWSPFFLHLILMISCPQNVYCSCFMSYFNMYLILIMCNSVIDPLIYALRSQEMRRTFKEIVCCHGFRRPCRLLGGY
T1 sequence (P41968 whole entry): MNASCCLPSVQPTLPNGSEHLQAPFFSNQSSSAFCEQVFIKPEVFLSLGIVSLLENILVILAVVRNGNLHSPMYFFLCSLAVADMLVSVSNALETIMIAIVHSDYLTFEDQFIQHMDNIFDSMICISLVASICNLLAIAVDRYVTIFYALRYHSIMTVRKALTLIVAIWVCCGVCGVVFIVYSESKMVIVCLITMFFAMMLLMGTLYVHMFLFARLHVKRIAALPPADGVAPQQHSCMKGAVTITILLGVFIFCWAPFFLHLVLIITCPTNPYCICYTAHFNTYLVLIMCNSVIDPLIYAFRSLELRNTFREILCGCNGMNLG
T3 sequence (P32245 whole entry): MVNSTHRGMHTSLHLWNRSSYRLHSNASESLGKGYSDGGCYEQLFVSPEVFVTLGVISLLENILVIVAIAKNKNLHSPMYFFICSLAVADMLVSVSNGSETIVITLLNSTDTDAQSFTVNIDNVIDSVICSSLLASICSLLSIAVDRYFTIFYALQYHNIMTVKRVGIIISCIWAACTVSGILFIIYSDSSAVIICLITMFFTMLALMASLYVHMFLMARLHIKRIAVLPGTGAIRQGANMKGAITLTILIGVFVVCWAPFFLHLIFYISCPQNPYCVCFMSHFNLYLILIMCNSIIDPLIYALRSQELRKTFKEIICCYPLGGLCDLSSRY

Row | IC50 [1] | IC50 [2] | EC50 [3] | IC50 [4] | EC50 [5] | EC50 [6] | SMILES
1 | 1260 nM | 794 nM | 7940 nM | 63.1 nM | 2000 nM | 63.1 nM | CCCCN(CC(=O)NCC(=O)N(CCCCN)CC(=O)N[C@H](Cc1ccccc1)C(=O)N[C@@H](CCCNC(=N)N)C(=O)N[C@@H](Cc1c[nH]c2ccccc12)C(=O)NCC(N)=O)C(C)=O
2 | 631 nM | 501 nM | 12.6 nM | 158 nM | 501 nM | 251 nM | CCCC[C@H](NC(C)=O)C(=O)NCC(=O)N[C@@H](CCCCN)C(=O)N[C@H](Cc1ccccc1)C(=O)N(CCCCNC(=N)N)CC(=O)N(CCc1c[nH]c2ccccc12)CC(=O)NCC(N)=O
3 | 1260 nM | 1580 nM | 3980 nM | 794 nM | 794 nM | 631 nM | CCCCN(CC(=O)NCC(=O)N[C@@H](CCCCN)C(=O)N[C@H](Cc1ccccc1)C(=O)N[C@@H](CCCNC(=N)N)C(=O)N(CC(=O)NCC(N)=O)Cc1c[nH]c2ccccc12)C(C)=O
4 | 2000 nM | 1000 nM | 15.8 nM | 79.4 nM | 158 nM | 79.4 nM | CCCC[C@H](NC(C)=O)C(=O)NCC(=O)N[C@@H](CCCCN)C(=O)N[C@H](Cc1ccccc1)C(=O)N(CCCNC(=N)N)CC(=O)N(CCc1c[nH]c2ccccc12)CC(=O)NCC(N)=O
5 |  |  |  |  |  | 2000 nM | CCCC[C@H](NC(C)=O)C(=O)NCC(=O)N(CCCCN)CC(=O)N[C@H](Cc1ccccc1)C(=O)N[C@@H](CCCNC(=N)N)C(=O)N(CCc1c[nH]c2ccccc12)CC(=O)NCC(N)=O
6 | 5010 nM | 2000 nM | 100 nM | 316 nM | 631 nM | 158 nM | CCCC[C@H](NC(C)=O)C(=O)NCC(=O)N[C@@H](CCCCN)C(=O)N[C@H](Cc1ccccc1)C(=O)N(CCCNC(=N)N)CC(=O)N(CC(=O)NCC(N)=O)Cc1c[nH]c2ccccc12
7 | 501 nM | 794 nM | 251 nM | 251 nM | 316 nM | 158 nM | CCCC[C@H](NC(C)=O)C(=O)NCC(=O)N[C@@H](CCCCN)C(=O)N[C@H](Cc1ccccc1)C(=O)N[C@@H](CCCN=C(N)N)C(=O)N(CC(=O)NCC(N)=O)Cc1c[nH]c2ccccc12
8 | 3980 nM | 2000 nM | 63.1 nM | 158 nM |  | 251 nM | CCCC[C@H](NC(C)=O)C(=O)NCC(=O)N[C@@H](CCCCN)C(=O)N[C@H](Cc1ccccc1)C(=O)N(CCCCN=C(N)N)CC(=O)N[C@@H](Cc1c[nH]c2ccccc12)C(=O)NCC(N)=O
9 |  |  |  |  | 3160 nM | 316 nM | CCCCN(CC(=O)NCC(=O)N[C@@H](CCCCN)C(=O)N[C@H](Cc1ccccc1)C(=O)N[C@@H](CCCNC(=N)N)C(=O)N(CCc1c[nH]c2ccccc12)CC(=O)NCC(N)=O)C(C)=O
10 | 200 nM |  | 31.6 nM | 2.51 nM | 7.94 nM | 0.501 nM | CCCC[C@H](NC(C)=O)C(=O)NCC(=O)N[C@@H](CCCCN)C(=O)N[C@H](Cc1ccccc1)C(=O)N[C@@H](CCCNC(=N)N)C(=O)N[C@@H](Cc1c[nH]c2ccccc12)C(=O)NCC(N)=O
11 | 5010 nM | 3160 nM | 251 nM | 398 nM | 3980 nM | 631 nM | CCCC[C@H](NC(C)=O)C(=O)NCC(=O)N[C@@H](CCCCN)C(=O)N[C@H](Cc1ccccc1)C(=O)N(CCCNC(=N)N)CC(=O)N[C@@H](Cc1c[nH]c2ccccc12)C(=O)NCC(N)=O
12 | 7940 nM | 10000 nM | 2000 nM | 316 nM | 2000 nM | 316 nM | CCCC[C@H](NC(C)=O)C(=O)NCC(=O)N[C@@H](CCCCN)C(=O)N[C@H](Cc1ccccc1)C(=O)N[C@@H](CCCN=C(N)N)C(=O)N(CCc1c[nH]c2ccccc12)CC(=O)NCC(N)=O
13 | 126 nM |  | 794 nM | 20 nM | 25.1 nM | 2.51 nM | CCCCN(CC(=O)NCC(=O)N[C@@H](CCCCN)C(=O)N[C@H](Cc1ccccc1)C(=O)N[C@@H](CCCN=C(N)N)C(=O)N[C@@H](Cc1c[nH]c2ccccc12)C(=O)NCC(N)=O)C(C)=O
14 |  |  |  |  |  | 1260 nM | CCCC[C@H](NC(C)=O)C(=O)NCC(=O)N[C@@H](CCCCN)C(=O)N(CC(=O)N[C@@H](CCCN=C(N)N)C(=O)N[C@@H](Cc1c[nH]c2ccccc12)C(=O)NCC(N)=O)Cc1ccccc1 (Ac-[Nle]GK[Nphe]RWG-NH2)

Second part, the compound before the results:

Row | SMILES | IC50 [1] | IC50 [2] | EC50 [3] | IC50 [4] | EC50 [5] | EC50 [6]
15 | CCCCN(CC(=O)NCC(=O)N[C@@H](CCCCN)C(=O)N[C@H](Cc1ccccc1)C(=O)N(CCCN=C(N)N)CC(=O)N(CCc1c[nH]c2ccccc12)CC(=O)NCC(N)=O)C(C)=O | 3160 nM | 1260 nM | 316 nM | 251 nM | 158 nM | 100 nM
16 | CCCCN(CC(=O)NCC(=O)N(CCCCN)CC(=O)N[C@H](Cc1ccccc1)C(=O)N[C@@H](CCCNC(=N)N)C(=O)N(CC(=O)NCC(N)=O)Cc1c[nH]c2ccccc12)C(C)=O | 2000 nM | 2000 nM |  | 794 nM |  | 3980 nM
17 | CCCCN(CC(=O)NCC(=O)N(CCCCN)CC(=O)N[C@H](Cc1ccccc1)C(=O)N(CCCN=C(N)N)CC(=O)N(CCc1c[nH]c2ccccc12)CC(=O)NCC(N)=O)C(C)=O | 3980 nM | 2000 nM |  | 1000 nM | 6310 nM | 794 nM
18 | CCCC[C@H](NC(C)=O)C(=O)NCC(=O)N(CCCCN)CC(=O)N[C@H](Cc1ccccc1)C(=O)N[C@@H](CCCN=C(N)N)C(=O)N(CC(=O)NCC(N)=O)Cc1c[nH]c2ccccc12 | 794 nM | 631 nM | 2000 nM | 158 nM | 5010 nM | 1260 nM
19 | CCCCN(CC(=O)NCC(=O)N[C@@H](CCCCN)C(=O)N[C@H](Cc1ccccc1)C(=O)N(CCCN=C(N)N)CC(=O)N[C@@H](Cc1c[nH]c2ccccc12)C(=O)NCC(N)=O)C(C)=O |  |  | 6310 nM |  | 5010 nM | 794 nM
20 | CCCCN(CC(=O)NCC(=O)N[C@@H](CCCCN)C(=O)N[C@H](Cc1ccccc1)C(=O)N(CCCN=C(N)N)CC(=O)N(CC(=O)NCC(N)=O)Cc1c[nH]c2ccccc12)C(C)=O | 7940 nM | 3160 nM |  | 794 nM |  | 501 nM
21 | CCCCN(CC(=O)NCC(=O)N(CCCCN)CC(=O)N[C@H](Cc1ccccc1)C(=O)N[C@@H](CCCN=C(N)N)C(=O)N(CCc1c[nH]c2ccccc12)CC(=O)NCC(N)=O)C(C)=O |  | 6310 nM |  | 2000 nM |  | 6310 nM
22 | CCCCN(CC(=O)NCC(=O)N(CCCCN)CC(=O)N[C@H](Cc1ccccc1)C(=O)N(CCCN=C(N)N)CC(=O)N(CC(=O)NCC(N)=O)Cc1c[nH]c2ccccc12)C(C)=O |  | 3980 nM |  | 3980 nM |  | 5010 nM
23 | CCCCN(CC(=O)NCC(=O)N[C@@H](CCCCN)C(=O)N(CC(=O)N[C@@H](CCCN=C(N)N)C(=O)N[C@@H](Cc1c[nH]c2ccccc12)C(=O)NCC(N)=O)Cc1ccccc1)C(C)=O (Ac-[NBuGly]GK[Nphe]RWG-NH2) |  | 5010 nM |  | 5010 nM |  | 2000 nM
24 | CCCCN(CC(=O)NCC(=O)N(CCCCN)CC(=O)N[C@@H](Cc1ccccc1)C(=O)N(CCCN=C(N)N)CC(=O)N[C@@H](Cc1c[nH]c2ccccc12)C(=O)NCC(N)=O)C(C)=O (Ac-[NBuGly]G[Nlys]F[Gly(N-(CH2)3-guanidino)]WG-NH2) |  |  | 6310 nM | 5010 nM |  | 3160 nM
25 | CCCC[C@H](NC(C)=O)C(=O)NCC(=O)N[C@@H](CCCCN)C(=O)N(CC(=O)N(CCCN=C(N)N)CC(=O)N(CCc1c[nH]c2ccccc12)CC(=O)NCC(N)=O)Cc1ccccc1 (Ac-[Nle]GK[Nphe][Gly(N-(CH2)3-guanidino)][Gly(N(CH2)2(3-indolyl))]G-NH2) |  |  | 7940 nM |  |  | 
26 | CCCC[C@H](NC(C)=O)C(=O)NCC(=O)N(CCCCN)CC(=O)N[C@@H](Cc1ccccc1)C(=O)N(CCCN=C(N)N)CC(=O)N[C@@H](Cc1c[nH]c2ccccc12)C(=O)NCC(N)=O (Ac-[Nle]G[Nlys]F[Gly(N-(CH2)3-guanidino)]WG-NH2) |  |  | 501 nM |  |  | 2000 nM
27 | CCCC[C@H](NC(C)=O)C(=O)NCC(=O)N(CCCCN)CC(=O)N(CC(=O)N[C@@H](CCCN=C(N)N)C(=O)N[C@@H](Cc1c[nH]c2ccccc12)C(=O)NCC(N)=O)Cc1ccccc1 (Ac-[Nle]G[Nlys][Nphe]RWG-NH2) |  |  |  |  |  | 2000 nM
28 | CCCC[C@H](NC(C)=O)C(=O)NCC(=O)N(CCCCN)CC(=O)NC(Cc1ccccc1)C(=O)N(CCCNC(=N)N)CC(=O)N(CC(=O)NCC(N)=O)Cc1c[nH]c2ccccc12 (single isomer, unassigned) |  | 3160 nM | 3160 nM | 3160 nM | 6310 nM | 2000 nM
29 | CCCC[C@H](NC(C)=O)C(=O)NCC(=O)N(CCCCN)CC(=O)NC(Cc1ccccc1)C(=O)N(CCCNC(=N)N)CC(=O)N(CCc1c[nH]c2ccccc12)CC(=O)NCC(N)=O (single isomer, unassigned) | 3980 nM | 1580 nM | 1000 nM | 501 nM | 3980 nM | 398 nM

— ChEMBL document CHEMBL1144399, “Peptoid-peptide hybrids as potent novel melanocortin receptor ligands” (J Med Chem, 2005)
